Active and inactive are the calls of the source. No cut-off for these calls is given here.
How the values were obtained:
HL-60 [1] = assay: Effect on human HL60 cells assessed as fold change in ANKRD36 gene expression at 1.085 uM incubated for 6 hrs by microarray-based method; format: functional
Outline: (§1)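 HL60 cells were treated in triplicate with 1.085 µM or vehicle for 6 h. Total RNA was extracted with on-column DNase treatment and profiled on expression arrays.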

HL-60 [2] = assay: Effect on human HL60 cells assessed as fold change in ATP6AP1L gene expression at 1.085 uM incubated for 6 hrs by microarray-based method; format: functional; outline: as §1
HL-60 [3] = assay: Effect on human HL60 cells assessed as fold change in PHF20L1 gene expression at 1.085 uM incubated for 6 hrs by microarray-based method; format: functional; outline: as §1
HL-60 [4] = assay: Antiproliferative activity against human HL60 cells assessed as reduction in cell viability after 48 hrs by MTT assay; conditions: HL-60, 48 h
HL-60 [5] = assay: Effect on human HL60 cells assessed as fold change in GDF10 gene expression at 1.085 uM incubated for 6 hrs by microarray-based method; format: functional; outline: as §1
HL-60 [6] = assay: Effect on human HL60 cells assessed as fold change in ARL17A gene expression at 1.085 uM incubated for 6 hrs by microarray-based method; format: functional; outline: as §1
HL-60 [7] = assay: Effect on human HL60 cells assessed as fold change in PPP1R1A gene expression at 1.085 uM incubated for 6 hrs by microarray-based method; format: functional; outline: as §1
HL-60 [8] = assay: Effect on human HL60 cells assessed as fold change in CEP44 gene expression at 1.085 uM incubated for 6 hrs by microarray-based method; format: functional; outline: as §1
HL-60 [9] = assay: Induction of cell cycle arrest in human HL60 cells assessed as accumulation of cells at G2/M phase at EC50 incubated for 18 hrs by PI staining based flow cytometric analysis (reference value: 23.0%); format: functional
HL-60 [10] = assay: Effect on human HL60 cells assessed as fold change in C7orf43 gene expression at 1.085 uM incubated for 6 hrs by microarray-based method; format: functional; outline: as §1
RS4-11 [11] = assay: Induction of apoptosis in human RS4:11 cells at 300 nM incubated for 18 hrs by Annexin V-FITC/propidium iodide staining-based flow cytometric analysis; format: functional, cell-based
Outline: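 CEM, HL60 or RS4;11 cells (5×10^5) treated with 300 nM or vehicle for 18 h. Stained with FITC-Annexin V in binding buffer for 15 min at 37 °C, then PI (5 μg/mL) for 3 min. Analyzed by flow cytometry.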

HL-60 [12] = assay: Effect on human HL60 cells assessed as fold change in SGOL1 gene expression at 1.085 uM incubated for 6 hrs by microarray-based method; format: functional; outline: as §1
HL-60 [13] = assay: Effect on human HL60 cells assessed as fold change in TRPM2 gene expression at 1.085 uM incubated for 6 hrs by microarray-based method; format: functional
HL-60 [14] = assay: Effect on human HL60 cells assessed as fold change in flaw-mawbo gene expression at 1.085 uM incubated for 6 hrs by microarray-based method; format: functional
HL-60 [15] = assay: Effect on human HL60 cells assessed as fold change in TBCC gene expression at 1.085 uM incubated for 6 hrs by microarray-based method; format: functional; outline: as §1
HL-60 [16] = assay: Effect on human HL60 cells assessed as fold change in NCBP2-AS2 gene expression at 1.085 uM incubated for 6 hrs by microarray-based method; format: functional; outline: as §1
HL-60 [17] = assay: Induction of differentiation in human HL60 cells assessed as increase in CD11b positive cells at EC50 to EC90 incubated for 24 hrs by 7-AAD staining-based flow cytometric analysis; format: functional, cell-based
Outline: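 Vitamin D3 at 100 nM and ATRA at 2 μM served as positive controls. Stained with APC anti-CD11b and PE anti-CD14 for 30 min at 4 °C, then 7-AAD.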

Tubulin (Homo sapiens) = Tubulin (Homo sapiens) (UniProt P68371+Q9H4B7+P0DPH7+P68366+Q13509+Q71U36+P04350+Q3ZCM7+P07437+P68363+Q9BQE3+Q6PEY2+Q13885+Q9BVA1+Q9BUF5); assay: Induction of microtubule network depolymerization in human HeLa cells assessed as formation of condensed chromosomes at 500 nM incubated for 18 hrs by DAPI staining based fluorescence microscopic method; format: cell-based
Outline: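 HeLa cells (100,000/mL) cultured overnight on glass-bottom dishes, then exposed to 500 nM or 1 μM, or DMSO, for 18 h. Permeabilized (0.5% Triton X-100) and fixed (3.7% formaldehyde). Stained overnight at 4 °C with anti-β-tubulin, then Alexa Fluor 647 secondary for 1 h at room temperature, and DAPI 1 μg/mL for 10 min. Examined by fluorescence microscopy.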

RS4-11 [18] = assay: Induction of apoptosis in human RS4:11 cells assessed as accumulation of cells at sub G2 phase at 300 nM incubated for 18 hrs in presence of PARP antibody by immunofluorescent staining based flow cytometric analysis relative to control; format: functional
Outline: (§2)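 RS4;11 cells treated with 300 nM or DMSO vehicle for 18 h, then pulsed with 10 μM BrdU for 1 h. Harvested cells immunostained for BrdU/PI (cell cycle), γH2AX (DNA damage) and PARP (apoptosis). Multicolor flow cytometry gated G1, sub-G2-like, G2/M and sub-G0/G1 populations.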

HL-60 [19] = assay: Effect on human HL60 cells assessed as fold change in HRH1 gene expression at 1.085 uM incubated for 6 hrs by microarray-based method; format: functional; outline: as §1
RS4-11 [20] = assay: Induction of DNA damage in human RS4:11 cells assessed as accumulation of cells at sub G2 phase at 300 nM incubated for 18 hrs in presence of H2AX antibody by immunofluorescent staining based flow cytometric analysis relative to control; format: functional; outline: as §2
HL-60 [21] = assay: Effect on human HL60 cells assessed as fold change in INSIG1 gene expression at 1.085 uM incubated for 6 hrs by microarray-based method; format: functional; outline: as §1
RS4-11 [22] = assay: Induction of DNA damage in human RS4:11 cells assessed as accumulation of cells at G2 phase at 300 nM incubated for 18 hrs in presence of H2AX antibody by immunofluorescent staining based flow cytometric analysis relative to control; format: functional; outline: as §2
CCRF-CEM = assay: Antiproliferative activity against human CEM cells incubated for 48 hrs by MTT assay; format: functional, cell-based
Outline: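 Cells grown in RPMI-1640 with 10% FBS, penicillin/streptomycin, 37 °C, 5% CO2. After 48 h of exposure to a dilution series, MTT was added (0.5 mg/ml final) for 4 h. Formazan was dissolved overnight in acidic SDS (10% SDS, 0.01 mol/L HCl) and absorbance read at 570 and 620 nm. Survival was expressed relative to controls, and EC50 was fitted from dose-response curves.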

HL-60 [23] = assay: Effect on human HL60 cells assessed as fold change in MEIOC gene expression at 1.085 uM incubated for 6 hrs by microarray-based method; format: functional; outline: as §1
HL-60 [24] = assay: Effect on human HL60 cells assessed as fold change in GDAP1 gene expression at 1.085 uM incubated for 6 hrs by microarray-based method; format: functional; outline: as §1
HL-60 [25] = assay: Effect on human HL60 cells assessed as fold change in SPATA7 gene expression at 1.085 uM incubated for 6 hrs by microarray-based method; format: functional; outline: as §1
HL-60 [26] = assay: Induction of cell cycle arrest in human HL60 cells assessed as accumulation of cells at sub G0/G1 phase at EC50 incubated for 12 hrs by PI staining based flow cytometric analysis (reference value: 1.67%); format: functional

COC(=O)c1[nH]c2cc(OC)ccc2c1-c1ccc(C(F)(F)F)cc1
fold change (FC) (HL-60 [1]): 1.54 | fold change (FC) (HL-60 [2]): -1.53 | fold change (FC) (HL-60 [3]): 1.56 | EC90 (HL-60 [4]): 1000 nM | fold change (FC) (HL-60 [5]): -1.56 | fold change (FC) (HL-60 [6]): -1.5 | fold change (FC) (HL-60 [7]): -1.7 | fold change (FC) (HL-60 [8]): 1.76 | Activity (HL-60 [9]): 56.3% | fold change (FC) (HL-60 [10]): -1.72 | Activity (RS4-11 [11]): Active | fold change (FC) (HL-60 [12]): 1.52 | fold change (FC) (HL-60 [13]): 2.21 | fold change (FC) (HL-60 [14]): -1.62 | fold change (FC) (HL-60 [15]): -1.54 | fold change (FC) (HL-60 [16]): -1.58 | Activity (HL-60 [17]): Active | Activity (Tubulin (Homo sapiens)): Active | Activity (RS4-11 [18]): 3.5% | fold change (FC) (HL-60 [19]): 1.51 | Activity (RS4-11 [20]): 2.3% | fold change (FC) (HL-60 [21]): -1.64 | Activity (RS4-11 [22]): 6.9% | EC50 (CCRF-CEM): 200 nM | fold change (FC) (HL-60 [23]): -1.63 | fold change (FC) (HL-60 [24]): -1.61 | fold change (FC) (HL-60 [25]): 1.56 | Activity (HL-60 [26]): 12.1%

From ChEMBL document CHEMBL4359879, “Synthesis and evaluation of 2-carboxy indole derivatives as potent and selective anti-leukemic agents” (Eur J Med Chem, 2019)
